According to PMC2714051 (European journal of medicinal chemistry, 2008):
Values after ≈ are worked out from the molar mass of the structure shown.

Key:
bovine brain tubulin = test: [3H]colchicine binding to tubulin; details: 1 μM drug; 1.0 μM tubulin, 5.0 μM [3H]colchicine, 10 min 37 °C
[1] = tested on: MCF-7 human breast cancer cells; test: MCF-7 cell growth, sulforhodamine B; assay type: cell-based
SF-295 (glyoblastoma) = test: MTT cytotoxicity assay, SF-295; assay type: cell-based; details: Homo sapiens, SF-295, 72 h, read-out: Cytotoxic activity IC50
Method in brief: (§1)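 Test compounds at 0.0009–5 µg/mL were incubated with the human tumour cells for 72 h. Growth was read by the cells' reduction of yellow MTT to blue formazan.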

HL-60 (leukemia) = test: MTT cytotoxicity assay, HL-60; assay type: cell-based; details: Homo sapiens, HL-60, 72 h, read-out: Cytotoxic activity IC50
Method in brief: as §1

MDA/MB-435 (breast) = test: MTT cytotoxicity assay, MDA/MB-435; assay type: cell-based; details: Homo sapiens, MDA-MB-435, 72 h, read-out: Cytotoxic activity IC50
Method in brief: as §1

HCT-8 (colon) = test: MTT cytotoxicity assay, HCT-8; assay type: cell-based; details: Homo sapiens, HCT-8, 72 h, read-out: Cytotoxic activity IC50
Method in brief: as §1

SMILES | Colchicine binding % inhibition ± SD (bovine brain tubulin) [%] | IC50 ([1]; Homo sapiens, MCF7, 48 h, read-out: MCF-7 cell growth IC50 ± SD) [nM] | IC50 (SF-295 (glyoblastoma)) [µg/mL] | IC50 (HL-60 (leukemia)) [µg/mL] | IC50 (MDA/MB-435 (breast)) [µg/mL] | IC50 (HCT-8 (colon)) [µg/mL] | Fold less active than CA4 as an inhibitor of MCF-7 cell growth ([1]; in comparison with CA4)
COc1ccc(/C=C\c2cc(OC)c(OC)c(OC)c2)cc1O [CA4, combretastatin A-4, reference compound] | 85 ± 5 | 1.4 ± 0.1 | – | – | – | – | –
COc1ccc(Sc2cc(OC)c(OC)c(OC)c2)cc1 [compound 1, 1,2,3-trimethoxy-5-[(4-methoxyphenyl)thio]benzene] | – | – | 0.01 (≈ 0.0326 µM) | 0.001 (≈ 0.00326 µM) | 0.001 (≈ 0.00326 µM) | 0.01 (≈ 0.0326 µM) | about 10 fold
COc1ccc([S+]([O-])c2cc(OC)c(OC)c(OC)c2)cc1 (stereo not drawn) [compound 2, 1,2,3-trimethoxy-5[(4-methoxyphenyl)sulfinyl]benzene] | – | – | 0.47 (≈ 1.46 µM) | 0.11 (≈ 0.341 µM) | 0.09 (≈ 0.279 µM) | 0.15 (≈ 0.465 µM) | –
COc1ccc(S(=O)(=O)c2cc(OC)c(OC)c(OC)c2)cc1 [compound 3, 1,2,3-trimethoxy-5[(4-methoxyphenyl)sulfonyl]benzene] | – | – | 2.61 (≈ 7.71 µM) | 1.53 (≈ 4.52 µM) | 0.75 (≈ 2.22 µM) | 3.95 (≈ 11.7 µM) | –
